Key:
[1] = target: T1, von Hippel-Lindau disease tumor suppressor/Bromodomain-containing protein 7 (Homo sapiens) (UniProt Q9NPI1+P40337); assay: PROTAC activity at VHL/BRD7 in human HeLa cells assessed as remaining BRD7 protein level at 1 uM incubated for 4 hrs by Western blot analysis relative to control; assay type: cell-based
[2] = target: T2, von Hippel-Lindau disease tumor suppressor/Bromodomain-containing protein 9 (Homo sapiens) (UniProt Q9H8M2+P40337); assay: PROTAC activity at VHL/BRD9 in human Ri-1 cells assessed as remaining BRD9 protein level at 1 uM incubated for 2 hrs by Western blot analysis relative to control; assay type: cell-based
T2 sequence (P40337 whole entry, looked up): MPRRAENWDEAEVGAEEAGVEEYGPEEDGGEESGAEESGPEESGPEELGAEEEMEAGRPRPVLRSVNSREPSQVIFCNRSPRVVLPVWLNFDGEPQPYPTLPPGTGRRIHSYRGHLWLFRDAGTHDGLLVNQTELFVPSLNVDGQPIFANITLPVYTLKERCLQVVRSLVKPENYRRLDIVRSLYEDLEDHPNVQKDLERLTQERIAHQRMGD
T2 sequence (Q9H8M2 whole entry, looked up): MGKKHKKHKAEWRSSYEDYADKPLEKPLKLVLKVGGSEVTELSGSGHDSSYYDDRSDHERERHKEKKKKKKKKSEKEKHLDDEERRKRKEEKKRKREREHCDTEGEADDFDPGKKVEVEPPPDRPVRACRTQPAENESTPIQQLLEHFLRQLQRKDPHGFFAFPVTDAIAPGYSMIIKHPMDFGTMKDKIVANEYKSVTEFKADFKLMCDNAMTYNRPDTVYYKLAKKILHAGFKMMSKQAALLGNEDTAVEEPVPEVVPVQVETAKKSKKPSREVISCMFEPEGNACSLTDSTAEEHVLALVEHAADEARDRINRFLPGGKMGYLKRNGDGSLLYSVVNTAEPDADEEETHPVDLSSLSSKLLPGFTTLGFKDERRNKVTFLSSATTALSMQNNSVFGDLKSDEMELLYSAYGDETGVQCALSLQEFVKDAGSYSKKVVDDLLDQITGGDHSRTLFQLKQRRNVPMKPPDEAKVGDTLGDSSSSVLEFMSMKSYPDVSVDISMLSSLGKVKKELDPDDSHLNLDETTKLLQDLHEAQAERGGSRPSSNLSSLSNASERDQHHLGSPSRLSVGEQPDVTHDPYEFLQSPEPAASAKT
Summary of the method: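 Ri-1 cells exposed to compound for the stated time before harvest; BRD9, BRD7 and β-actin measured by Western blot, band intensities quantified and set against DMSO-treated control.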

[3] = target: T1, von Hippel-Lindau disease tumor suppressor/Bromodomain-containing protein 7 (Homo sapiens); assay: PROTAC activity at VHL/BRD7 in human Ri-1 cells assessed as remaining BRD7 protein level at 1 uM incubated for 2 hrs by Western blot analysis relative to control; assay type: cell-based
[4] = target: T2, von Hippel-Lindau disease tumor suppressor/Bromodomain-containing protein 9 (Homo sapiens); assay: PROTAC activity at VHL/BRD9 in human HeLa cells assessed as remaining BRD9 protein level at 1 uM incubated for 16 hrs by Western blot analysis relative to control; assay type: cell-based
Summary of the method: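 HeLa cells treated with compound for the stated time before harvest; BRD9, BRD7 and β-actin detected by Western blot with β-actin loading control; band intensities quantified.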

[5] = target: T1, von Hippel-Lindau disease tumor suppressor/Bromodomain-containing protein 7 (Homo sapiens); assay: PROTAC activity at VHL/BRD7 in human HeLa cells assessed as remaining BRD7 protein level at 1 uM incubated for 16 hrs by Western blot analysis relative to control; assay type: cell-based
[6] = tested on: A204; assay: Antiproliferative activity against human A204 cells assessed as inhibition of cell growth incubated for 7 days by CellTiterGlo assay; assay type: functional, cell-based; details: A204, 168 h
[7] = tested on: EOL1; assay: Antiproliferative activity against human EOL1 cells assessed as inhibition of cell growth incubated for 7 days by CellTiterGlo assay; assay type: functional, cell-based; details: EOL1, 168 h

T1 sequence (P40337 whole entry, looked up): as the sequence (P40337 whole entry, looked up) above
T1 sequence (Q9NPI1 whole entry, looked up): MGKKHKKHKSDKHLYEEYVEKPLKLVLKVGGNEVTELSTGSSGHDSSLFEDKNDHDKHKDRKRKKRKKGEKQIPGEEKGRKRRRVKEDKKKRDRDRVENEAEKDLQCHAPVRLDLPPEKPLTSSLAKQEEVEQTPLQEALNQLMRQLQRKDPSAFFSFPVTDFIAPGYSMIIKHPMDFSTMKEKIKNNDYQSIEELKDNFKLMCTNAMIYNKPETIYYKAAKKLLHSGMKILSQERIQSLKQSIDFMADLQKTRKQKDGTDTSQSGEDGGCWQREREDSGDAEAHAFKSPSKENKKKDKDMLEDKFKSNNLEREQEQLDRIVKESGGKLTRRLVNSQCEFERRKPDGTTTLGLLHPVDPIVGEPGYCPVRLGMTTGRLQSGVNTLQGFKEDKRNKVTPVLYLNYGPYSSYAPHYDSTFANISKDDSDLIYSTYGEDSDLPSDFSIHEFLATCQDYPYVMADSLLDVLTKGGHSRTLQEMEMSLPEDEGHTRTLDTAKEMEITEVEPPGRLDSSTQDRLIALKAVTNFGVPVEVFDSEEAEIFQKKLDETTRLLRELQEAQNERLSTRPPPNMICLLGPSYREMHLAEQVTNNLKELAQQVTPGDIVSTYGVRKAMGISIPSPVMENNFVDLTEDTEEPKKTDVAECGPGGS

SMILES | Activity [1] | Activity [2] | Activity [3] | Activity [4] | Activity [5] | IC50 [6] | IC50 [7]
COc1cc(-c2cn(C)c(=O)c3cnccc23)c(OC)cc1CN1CCN(CCCCCOc2cc(-c3scnc3C)ccc2CNC(=O)[C@@H]2C[C@@H](O)CN2C(=O)[C@@H](NC(=O)C2(F)CC2)C(C)(C)C)CC1 | 151% | 65% | 65% | – | – | – | –
COc1cc(-c2cn(C)c(=O)c3cnccc23)cc(OC)c1CN1CCN(CCCCCOCCOCC(=O)N[C@H](C(=O)N2C[C@H](O)C[C@H]2C(=O)NCc2ccc(-c3scnc3C)cc2)C(C)(C)C)CC1 | 106% | – | – | 61% | 80% | – | –
COc1cccc2c1C(=O)c1c(O)c3c(c(O)c1C2=O)C[C@@](O)(C(=O)CO)C[C@@H]3O[C@H]1C[C@H](N)[C@H](O)[C@H](C)O1 [DOXORUBICIN] | – | – | – | – | – | 6.48 nM | 1.27 nM
COc1cc(-c2cn(C)c(=O)c3cnccc23)cc(OC)c1CN1CCN(CCOCCOCCOCC(=O)N[C@H](C(=O)N2C[C@H](O)C[C@H]2C(=O)NCc2ccc(-c3scnc3C)cc2)C(C)(C)C)CC1 | 107% | – | – | 95% | 106% | – | –
COc1cc(-c2cn(C)c(=O)c3cnccc23)cc(OC)c1CN(C)C | 90% | – | – | – | – | 372 nM | 89.3 nM
COc1cc(-c2cn(C)c(=O)c3cnccc23)cc(OC)c1CN1CCN(CCOCCOCCOCCOCCOc2cc(-c3scnc3C)ccc2CNC(=O)[C@@H]2C[C@@H](O)CN2C(=O)[C@@H](NC(C)=O)C(C)(C)C)CC1 | 109% | – | – | 114% | 98% | – | –
COc1cc(-c2cn(C)c(=O)c3cnccc23)cc(OC)c1CN1CCN(CCOCCOCCOc2cc(-c3scnc3C)ccc2CNC(=O)[C@@H]2C[C@@H](O)CN2C(=O)[C@@H](NC(C)=O)C(C)(C)C)CC1 | 95% | – | – | 156% | 107% | – | –
COc1cc(-c2cn(C)c(=O)c3cnccc23)cc(OC)c1CN1CCN(CCOCCOCCOCCOc2cc(-c3scnc3C)ccc2CNC(=O)[C@@H]2C[C@@H](O)CN2C(=O)[C@@H](NC(=O)C2(F)CC2)C(C)(C)C)CC1 | 182% | 105% | 125% | – | – | – | –
COc1cc(-c2cn(C)c(=O)c3cnccc23)c(OC)cc1CN(C)C | – | – | – | – | – | 3550 nM | 339 nM

Further lines, with some results ahead:

Activity [1] | Activity [2] | Activity [3] | Activity [4] | Activity [5] | SMILES | IC50 [6] | IC50 [7]
3% | 94% | 98% | – | – | COc1cc(-c2cn(C)c(=O)c3cnccc23)c(OC)cc1CN1CCN(CCOCCOc2cc(-c3scnc3C)ccc2CNC(=O)[C@@H]2C[C@@H](O)CN2C(=O)[C@@H](NC(=O)C2(F)CC2)C(C)(C)C)CC1 | – | –
158% | 99% | 112% | – | – | COc1cc(-c2cn(C)c(=O)c3cnccc23)c(OC)cc1CN1CC(NC(=O)COCCOc2cc(-c3scnc3C)ccc2CNC(=O)[C@@H]2C[C@@H](O)CN2C(=O)[C@@H](NC(=O)C2(F)CC2)C(C)(C)C)C1 | – | –
29% | 109% | 125% | – | – | COc1cc(-c2cn(C)c(=O)c3cnccc23)cc(OC)c1CN1CC(NC(=O)COCCOc2cc(-c3scnc3C)ccc2CNC(=O)[C@@H]2C[C@@H](O)CN2C(=O)[C@@H](NC(=O)C2(F)CC2)C(C)(C)C)C1 | – | –
280% | 103% | 120% | – | – | COc1cc(-c2cn(C)c(=O)c3cnccc23)c(OC)cc1CN1CC(NC(=O)COCCOCCOc2cc(-c3scnc3C)ccc2CNC(=O)[C@@H]2C[C@@H](O)CN2C(=O)[C@@H](NC(=O)C2(F)CC2)C(C)(C)C)C1 | – | –
336% | 89% | 102% | – | – | COc1cc(-c2cn(C)c(=O)c3cnccc23)c(OC)cc1CN1CCN(CCCCCOCCOc2cc(-c3scnc3C)ccc2CNC(=O)[C@@H]2C[C@@H](O)CN2C(=O)[C@@H](NC(=O)C2(F)CC2)C(C)(C)C)CC1 | – | –
54% | 110% | 131% | – | – | COc1cc(-c2cn(C)c(=O)c3cnccc23)c(OC)cc1CN1CC(NC(=O)CCCCOc2cc(-c3scnc3C)ccc2CNC(=O)[C@@H]2C[C@@H](O)CN2C(=O)[C@@H](NC(=O)C2(F)CC2)C(C)(C)C)C1 | – | –
